Publication PMC3435882 (Molecular imaging and biology : MIB : the official …, 2009)
Bridge positions count the residues as written; N and C are the ends. Square brackets hold non-standard residues; d marks the D form. Peptide text beside a SMILES is read from it. Cy5.5 = cyanine dye Cy5.5, conjugated as the NHS ester; βAla = NCCC(=O)O

Legend:
[1] = target: T1, MMP-2 (Homo sapiens, UniProt P08253); assay: In vitro MMP-2 inhibition assay; format: biochemical; conditions: MMP-2 Inhibition IC50, APMA-activated MMP-2, 1 hr preincubation at 37°C
T1 sequence (P08253 110-660): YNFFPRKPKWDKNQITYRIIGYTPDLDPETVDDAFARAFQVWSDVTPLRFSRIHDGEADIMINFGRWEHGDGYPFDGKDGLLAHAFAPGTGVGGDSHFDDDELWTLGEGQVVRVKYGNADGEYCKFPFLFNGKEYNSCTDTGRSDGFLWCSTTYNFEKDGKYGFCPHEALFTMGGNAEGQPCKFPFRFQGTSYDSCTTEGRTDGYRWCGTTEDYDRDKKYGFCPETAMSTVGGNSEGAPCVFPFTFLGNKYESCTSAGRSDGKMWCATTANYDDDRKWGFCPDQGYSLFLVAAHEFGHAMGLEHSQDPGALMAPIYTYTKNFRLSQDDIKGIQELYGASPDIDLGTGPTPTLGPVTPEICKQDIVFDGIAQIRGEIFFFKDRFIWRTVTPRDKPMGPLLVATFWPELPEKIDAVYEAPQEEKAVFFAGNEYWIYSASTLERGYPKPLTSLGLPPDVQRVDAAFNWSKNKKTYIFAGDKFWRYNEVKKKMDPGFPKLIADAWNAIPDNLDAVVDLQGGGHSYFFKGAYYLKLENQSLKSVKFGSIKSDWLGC
Summary of the method: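 Commercial MMP-2 was activated with APMA. Test compound was preincubated with activated enzyme (40 ng/200 μl) for 1 hr at 37°C, then biotinylated gelatinase substrate was added for 1 hr. The mixture was moved to a biotin-binding plate (30 min, 37°C) and washed. Streptavidin-enzyme conjugate and chromogenic substrate followed, and OD at 450 nm gave relative gelatinase activity.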

[2] = tested on: PC-3 tumors; format: in vivo, mice; conditions: for tumor uptake in intratibial PC-3 tumors: 48 hr after intravenous injection, 15 nmol/mouse
[3] = tested on: U87 cells; assay: Fluorescence microscopy, probe uptake in U87 cells; format: cell-based, human; conditions: for uptake/binding in U87 cells: 10 μM, 37°C, 5 min
Summary of the method: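 U87 cells grown in DMEM/F-12 with 10% FBS were seeded on cover slips overnight. For blocking, cells were pretreated with doxycycline (5, 25, 100 μM) or unlabelled peptide, then given 10 μM Cy5.5-labelled test compound; uptake samples received the probe alone (10 μM, 37°C, 5 min). After two PBS washes, cells were fixed and stained with 1 μM Sytox Green in 95% ethanol (15 min). Fluorescence microscopy was at ×60.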

[4] = target: T1, MMP-2; assay: In vitro β-casein degradation assay; format: biochemical; conditions: 0, 10, 50, 200 μM; SDS-PAGE
[5] = Stability study in serum-containing culture medium; format: in vitro ADME; conditions: DMEM/F-12 with 10% fetal bovine serum, 25°C, over 3 hr, HPLC
Summary of the method: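 Peptides were incubated at 25°C in DMEM/F-12 containing 10% FBS. Aliquots taken at intervals were analysed by reverse-phase C-18 HPLC using an acetonitrile/water gradient with 0.1% TFA and UV detection at 230 nm. Intact-peptide peak area was expressed as a percentage of the 0-min area.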

[6] = tested on: PC-3 cells; assay: Fluorescence microscopy, probe uptake in PC-3 cells; format: cell-based, human; conditions: 10 μM, 37°C, 5 min
Summary of the method: (§1)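 Cells were kept in DMEM/F-12 with 10% FBS at 37°C, 5% CO₂, seeded on cover slips and incubated overnight. Cy5.5-labelled test compound (10 μM) was added for 5 min at 37°C. Cells were washed twice with PBS, then fixed and nuclear-stained with 1 μM Sytox Green in 95% ethanol for 15 min. Fluorescence microscopy was at ×60.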

[7] = tested on: A549 cells; assay: Fluorescence microscopy, probe uptake in A549 cells; format: cell-based, human; conditions: 10 μM, 37°C, 5 min
Summary of the method: as §1

[8] = tested on: U87 brain tumors; assay: In vivo and ex vivo NIRF imaging of intracranial U87 tumors; design: species or system mice; conditions: 24 hr after intravenous administration, 15 nmol/mouse
[9] = tested on: U87 cells; assay: Confocal microscopy of U87 cells; format: cell-based, human; conditions: 5 min
Summary of the method: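 U87 cells (1 × 10⁵) on cover slips in 24-well plates were exposed to 10 μM Cy5.5-labelled test compound or free Cy5.5. They were held 5 min at 4°C or 37°C in the dark, then washed twice with PBS. Nuclei were stained with 1 μM Sytox Green. After two more PBS washes, slides were mounted for confocal imaging at emission 693 nm (Cy5.5) and 488 nm (Sytox Green).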

[10] = tested on: gelatinase activity in U87 cell lysates; assay: Gelatin zymography; format: biochemical, human; conditions: U87 cell lysate, doxycycline 100 μM in incubation buffer
Summary of the method: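 U87 cells were lysed in 1% Triton X-100, 50 mM Tris-HCl pH 7.6, 200 mM NaCl, 10 mM CaCl₂, then spun 10 min at 9700 × g. Supernatant was diluted 1:4 in SDS sample buffer, loaded at equal protein and run on 10% gels containing 1 mg/ml gelatin. Gels were washed 4 hr in Triton/CaCl₂ buffer and developed overnight at 37°C (pH 7.6), with doxycycline added, then Coomassie-stained.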

CC(C)C[C@@H]1NC(=O)[C@H]([C@@H](C)O)NC(=O)[C@H](Cc2ccccc2)NC(=O)CNC(=O)[C@H](Cc2c[nH]c3ccccc23)NC(=O)[C@H](Cc2c[nH]cn2)NC(=O)[C@H]([C@@H](C)O)NC(=O)[C@H]([C@@H](C)O)NC(=O)[C@H](C)NC(=O)CCNC1=O [C3, c(ATTHWGFTL-β-Ala)] (cyclo(ATTHWGFTL[βAla]))
IC50 [1]: 83.9 µM

Cy5.5-c(CTTHWGFTLC)NH2 ({Cy5.5}-CTTHWGFTLC-NH2; disulfide 1-10) [Cy5.5-C1]
tumor uptake in intratibial PC-3 tumors [2]: tumor targeting could not be detected | uptake/binding in U87 cells [3]: to a less degree | inhibition of β-casein degradation by MMP-2 [4]: inhibited the degradation of β-casein in a dose-dependent manner

CC(C)C[C@@H]1NC(=O)[C@H]([C@@H](C)O)NC(=O)[C@H](Cc2ccccc2)NC(=O)CNC(=O)[C@H](Cc2c[nH]c3ccccc23)NC(=O)[C@H](Cc2c[nH]cn2)NC(=O)[C@H]([C@@H](C)O)NC(=O)[C@H]([C@@H](C)O)NC(=O)[C@@H](N)CSSC[C@@H](C(N)=O)NC1=O [C1, c(CTTHWGFTLC)NH2, reference compound] (H-CTTHWGFTLC-NH2; disulfide 1-10)
stability of intact peptide [5]: completely degraded | IC50 [1]: 30.3 µM

Cy5.5-c(KAHWGFTLD)NH2 ({Cy5.5}-KAHWGFTLD-NH2; lactam 1-9) [Cy5.5-C6]
uptake in PC-3 cells [6]: taken up | binding to A549 cells (minimal MMP-2 activity) [7]: did not bind | tumor uptake in intratibial PC-3 tumors [2]: clearly visualized | uptake/binding in U87 cells [3]: rapidly taken up | localization to orthotopic U87 gliomas [8]: readily visible | inhibition of β-casein degradation by MMP-2 [4]: inhibited the degradation of β-casein in a dose-dependent manner | cell uptake at 4°C ([9]; 4°C): substantially reduced | cell uptake and distribution at 37°C [9]: distributed to cell cytosol and nuclei

Cy5.5-c(KHGLTWFAD)NH2 ({Cy5.5}-KHGLTWFAD-NH2; also: cyclic, ring type and sites not given here) [Cy5.5-C7]
tumor uptake in intratibial PC-3 tumors [2]: not taken up by the tumors

C[C@H]1c2cccc(O)c2C(=O)C2=C(O)[C@]3(O)C(=O)C(C(N)=O)=C(O)[C@@H](N(C)C)[C@@H]3[C@@H](O)[C@@H]21 [doxycycline, reference compound]
blocking of in vivo uptake of Cy5.5-C6 in PC-3 tumors ([2]; co-injection with doxycycline (data not shown)): could not be blocked | blocking of Cy5.5-C6 binding to U87 cells ([3]; doxycycline 25 and 100 μM followed by Cy5.5-C6 10 μM): partially blocked | blocking of gelatinase activity in zymography [10]: could be blocked

Cy5.5 [reference compound]
uptake/binding in U87 cells [3]: did not bind to the cells | cell uptake and distribution at 37°C [9]: minimal uptake
